The list is not random: actives were taken first. Their share in the collection is about 4.9%.
STAT3 inh: IL-6 driven STAT3 reporter inhibitors, primary screen, U3A cells, luciferase, luminescence, MLSCN library. IL-6 STAT3-luciferase reporter; host cell line lacks STAT1. inhibition, % at 5.5 µM. 0.89% of 190,000 active. AID 862, 2007;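 active = inhibition above the mean inhibition across all screened compounds plus 3 SD, cut at about 44% in these data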;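 note: 0% = DMSO only wells and 100% = 100 µM nifuroxazide control wells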
STAT1 inh: STAT1 signaling inhibitors, primary screen, cell-based, HTS, luciferase reporter; NIH 3T3 STAT1-luciferase reporter, IFN-gamma, luminescence; inhibition, % at 5.5 µM; 0.35% of 200,000 active; AID 920, 2007;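 active = inhibition above a set limit, the mean inhibition across all tested compounds plus 3 SD, cut at about 34% in these data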;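 note: 0% = IFN-gamma with DMSO and 100% = IFN-gamma with 300 µM nifuroxazide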
NF-kB neuron act: activators of NF-kB expression in neurons, primary screen, cell-based, HTS; human neuronal cells, NF-kB reporter expression; active compounds read high; fold change at 12.5 µM; 1.6% of 190,000 active; in the data active = fold change above about 3.3
APP 5'UTR act: activators of APP 5'UTR luciferase reporter, primary screen, SH-SY5Y cells; activation, % at 2 µM; 1% of 190,000 active; SH-SY5Y APP 5'UTR luciferase reporter, luminescence; zero percent = DMSO vehicle wells;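 active = activation above a set limit, based on mean plus 3 SD of controls, cut at about 140% in these data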
STAT3 act: IL-6 driven STAT3 reporter potentiators, primary screen, U3A cells, luciferase, luminescence, MLSCN library. IL-6 STAT3-luciferase reporter; 100% = signal with IL-6 EC80 alone. activation (% of control), % at 5.6 µM. 0.91% of 190,000 active. AID 871, 2007;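 active = activation above the screen-wide mean of compound activation plus 3 SD, cut at about 130% in these data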;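 note: 0% = background luminescence of wells with medium and substrate only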
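System – human U3A cells carrying STAT3-luciferase construct · Probe or stimulus – Interleukin-6, 33 ng/mL · Schedule – compound 1 h, then IL-6 6 h at 37 °C · Signal – luminescence from STAT3-driven luciferase reporter · Evaluation – percent of IL-6-only median luminescence · Benchmarks – IL-6-only high control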
STAT1 act: STAT1 signaling activators, primary screen, cell-based, HTS, luciferase reporter; NIH 3T3 STAT1-luciferase reporter, IFN-gamma, luminescence; 100% = IFN-gamma alone, no compound; activation (% of control), % at 5.5 µM; 2.6% of 200,000 active; AID 932, 2007;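 active = activation above the screen-wide mean activation plus 3 SD, cut at about 130% in these data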;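 note: raw ratio to IFN-gamma control signal so 100% means no change and 0% no light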
STAT1 act conf: STAT1 signaling activators, confirmation, cell-based, HTS, luciferase reporter; shares compounds with STAT1 act; NIH 3T3 STAT1-luciferase reporter, IFN-gamma potentiation, luminescence; 100% = IFN-gamma EC80 alone, no compound; activation (% of control), % at 5.7 µM; 97% of 1,200 active; AID 1262, 2008;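 active = activation above a set limit carried over from the earlier primary STAT1 screen, cut at about 140% in these data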;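 note: simple ratio to median IFN-gamma plus DMSO wells so 0% means no light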
NFkB act: NF-kB reporter activators, TNF-alpha stimulated, counter-screen for STAT1 activator project, cell-based, HEK293T, luciferase luminescence. 100% = TNF-alpha with vehicle only. AID 1306, 2008. shares compounds with STAT1 act. 43% of 1,200 active. activation (% of control), % at 5.7 µM;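 active = activation above the mean of solvent-only control wells plus 3 SD, set per campaign, cut at about 130% in these data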;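 note: TNF-alpha given at a submaximal dose yielding about 80% of full reporter signal; values are well signal over median control so 100% means no change and 0% no light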
STAT3 act STAT1c: STAT3 reporter activation by STAT1 hits, confirmation, counter-screen for STAT1 activator project, U3A cells, luciferase, luminescence | shares compounds with STAT1 act | IL-6; cells lack STAT1; 100 = IL-6 alone, no compound effect | activation (% of control), % at 5.7 µM | 46% of 1,200 active;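 active = activation above the solvent-only control well mean plus 3 SD, set per plate batch, cut at about 110% in these data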;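 note: 0% = no luminescence and 100% = median IL-6 plus DMSO wells; higher means more STAT3 reporter activation so hits are non-selective activators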
* = called active by the depositor.

`CCOC(=O)c1ccc(NC(=O)c2n[nH]c(=O)c3ccccc23)cc1` gave STAT3 inh 12, STAT1 inh -10, NF-kB neuron act 1.2, APP 5'UTR act 37, STAT3 act 94 and STAT1 act 106.
Screening COc1ccc(Br)cc1/C=N/Nc1cccc(C(=O)O)c1 returned STAT3 inh -10, STAT1 inh -9, NF-kB neuron act 1.8, APP 5'UTR act 18, STAT3 act 104 and STAT1 act 108.
`CCOc1ccc(N/C(C)=C\C(=O)c2ccc3c(c2)OCCO3)cc1` gave STAT3 inh 14, STAT1 inh -63, NF-kB neuron act 3.4*, APP 5'UTR act 36, STAT3 act 90, STAT1 act 156*, STAT1 act conf 220*, NFkB act 134* and STAT3 act STAT1c 105.
Screening C/C(CC(=O)NC1CCCCC1)=N\NC(=O)COc1ccc(C)cc1Br returned STAT3 inh 6, STAT1 inh -17, NF-kB neuron act 0.93, APP 5'UTR act 7, STAT3 act 99 and STAT1 act 114.
`COc1ccc(CCN(C)C(=O)CCc2nnc(-c3ccccc3)o2)cc1OC` gave STAT3 inh -14, STAT1 inh -63, NF-kB neuron act 4.1*, APP 5'UTR act 81, STAT3 act 118, STAT1 act 159*, STAT1 act conf 166*, NFkB act 122 and STAT3 act STAT1c 116*.
For Cc1ccc(C(C)(C)C)cc1S(=O)(=O)Nc1cccc(S(=O)(=O)NC2=NCCC2)c1 the results were STAT3 inh 2, STAT1 inh 0, NF-kB neuron act 1.2, APP 5'UTR act -4, STAT3 act 106 and STAT1 act 100.
Cc1ccc(Nc2nc3ccccc3s2)cc1 was read as STAT3 inh 26, STAT1 inh -104, NF-kB neuron act 1.3, APP 5'UTR act 115, STAT3 act 78, STAT1 act 192*, STAT1 act conf 259*, NFkB act 137* and STAT3 act STAT1c 108.
`Brc1csc(/C=N/Nc2nc3ccccc3s2)c1` gave STAT3 inh -14, STAT1 inh -101, NF-kB neuron act 4.4*, APP 5'UTR act 162*, STAT3 act 114, STAT1 act 190*, STAT1 act conf 248*, NFkB act 149* and STAT3 act STAT1c 134*.
For Brc1ccc2ncc(Br)cc2c1 the results were STAT3 inh -6, STAT1 inh -6, NF-kB neuron act 1.2, APP 5'UTR act 5, STAT3 act 104 and STAT1 act 105.
CC(C)(C)n1ncc2c(=O)n(CC(=O)NCc3ccc(F)cc3)cnc21 was read as STAT3 inh -4, STAT1 inh -65, NF-kB neuron act 3.5*, APP 5'UTR act 169*, STAT3 act 105, STAT1 act 160*, STAT1 act conf 199*, NFkB act 119 and STAT3 act STAT1c 127*.
`COc1ccc(Cl)c2c1[nH]c1nc(SCc3ccccn3)nnc12` gave STAT3 inh -16, STAT1 inh -100, NF-kB neuron act 4.2*, APP 5'UTR act 157*, STAT3 act 120, STAT1 act 189*, STAT1 act conf 175*, NFkB act 144* and STAT3 act STAT1c 124*.
For COc1ccc2nc3sc(C(=O)NCc4cccs4)c(N)c3cc2c1 the results were STAT3 inh 26, STAT1 inh -89, NF-kB neuron act 3.2, APP 5'UTR act 140*, STAT3 act 79, STAT1 act 183*, STAT1 act conf 222*, NFkB act 136* and STAT3 act STAT1c 104.
N#CCCCN1C(=O)C(=C(C#N)C#N)c2ccccc21 was read as STAT3 inh -2, STAT1 inh 4, NF-kB neuron act 1, APP 5'UTR act -11, STAT3 act 106 and STAT1 act 95.
O=C(CCCc1nc2ccccc2s1)NCc1cccnc1 was read as STAT3 inh 6, STAT1 inh 5, NF-kB neuron act 0.85, APP 5'UTR act -14, STAT3 act 100 and STAT1 act 96.
For NNC(=O)c1ccc(CN2CCCCC2)o1 the results were STAT3 inh -5, STAT1 inh -3, NF-kB neuron act 1.1, APP 5'UTR act -2, STAT3 act 109 and STAT1 act 101.
`CCc1nnc(NC(=O)CSc2nc3cc(OC)ccc3cc2C)s1` gave STAT3 inh 13, STAT1 inh -1, NF-kB neuron act 1.1, APP 5'UTR act 6, STAT3 act 91 and STAT1 act 99.
CCOC(=O)c1ccc(N/C=C/C(=O)c2ccc(OC)c(OC)c2)cc1 was read as STAT3 inh 9, STAT1 inh -5, NF-kB neuron act 1.1, APP 5'UTR act 12, STAT3 act 93 and STAT1 act 105.
For Cc1nn(C2CCS(=O)(=O)C2)c(Cl)c1/C=C/C(=O)OCC(=O)c1cc(C)n(-c2ccc(F)cc2)c1C (stereo not drawn) the results were STAT3 inh 39, STAT1 inh 5, NF-kB neuron act 0.76, APP 5'UTR act -21, STAT3 act 67 and STAT1 act 96.
For Cc1nnc(NC(=O)C2CCN(S(=O)(=O)c3ccc(Cl)cc3)CC2)s1 the results were STAT3 inh 10, STAT1 inh 1, NF-kB neuron act 1.1, APP 5'UTR act -11, STAT3 act 93 and STAT1 act 98.
For Cc1ccc(C(=O)NCCCc2ccccc2)s1 the results were STAT3 inh -14, STAT1 inh -28, NF-kB neuron act 2.5, APP 5'UTR act 65, STAT3 act 110 and STAT1 act 125.
For O=C(Nc1ccc2c(c1)OCO2)c1cnc2n(c1=O)CCS2 the results were STAT3 inh 9, STAT1 inh -27, NF-kB neuron act 2.3, APP 5'UTR act 21, STAT3 act 96 and STAT1 act 125.
